Assay results as given in article PMC10694825 (The journal of physical chemistry. B, 2023).
Residue numbers refer to the chain shown, from its start. Read-outs that look alike come from different tables or passages of the source.

How the values were obtained:
PTP1B [1] = target: T1, PTP1B (Homo sapiens, UniProt P18031); conditions: cited from earlier work; for selectivity: inhibits PTP1B more potently than TCPTP (fold): PTP1B over TCPTP
T1 sequence (P18031 1-321): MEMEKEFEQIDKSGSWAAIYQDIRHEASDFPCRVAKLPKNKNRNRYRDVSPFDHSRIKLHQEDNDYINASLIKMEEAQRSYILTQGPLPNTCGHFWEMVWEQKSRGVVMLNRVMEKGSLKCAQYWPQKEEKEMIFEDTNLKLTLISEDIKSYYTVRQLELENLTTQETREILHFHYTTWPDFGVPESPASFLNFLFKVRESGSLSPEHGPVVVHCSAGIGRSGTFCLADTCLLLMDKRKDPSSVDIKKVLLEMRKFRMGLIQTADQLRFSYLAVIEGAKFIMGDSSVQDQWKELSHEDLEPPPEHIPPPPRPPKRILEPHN

TCPTP [2] = target: T2, TCPTP (Homo sapiens, UniProt P17706); test: pNPP enzyme kinetics, inhibition by amorphadiene; format: biochemical; conditions: read-out: IC50 for TCPTP; wild type, pNPP substrate, this study
T2 sequence (P17706 1-317): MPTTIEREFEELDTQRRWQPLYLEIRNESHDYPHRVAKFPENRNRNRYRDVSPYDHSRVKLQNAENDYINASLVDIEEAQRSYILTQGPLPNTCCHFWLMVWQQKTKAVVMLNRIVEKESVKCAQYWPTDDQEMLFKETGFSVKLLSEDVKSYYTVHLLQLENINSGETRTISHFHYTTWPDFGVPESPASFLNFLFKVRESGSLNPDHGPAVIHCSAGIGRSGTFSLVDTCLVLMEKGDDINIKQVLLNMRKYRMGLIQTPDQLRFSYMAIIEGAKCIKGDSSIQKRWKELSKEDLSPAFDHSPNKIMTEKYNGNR
In short: (§1)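 Truncated enzymes (PTP1B 1–351, TCPTP 1–317) expressed in E. coli BL21(DE3), purified by Ni-affinity and anion-exchange. Reactions held 50 nM enzyme, 50 μg/mL BSA and terpenoid at 0.5–500 μM in 50 mM HEPES pH 7.3 with 10% DMSO for 1 h at 22 °C. 20 mM pNPP started the reaction; A405 read every 30 s over 8 min. Initial rates came from a standard curve, and IC50 from a Hill-equation fit. Selectivity was taken as the TCPTP/PTP1B IC50 ratio.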

TCPTP L158F = target: T3, TCPTP L158F (Homo sapiens, UniProt P17706, L158F); test: pNPP enzyme kinetics, L158F variant; format: biochemical; conditions: TCPTP L158F vs wild type
T3 sequence (P17706 1-317 L158F): T2 sequence (P17706 1-317) with L158F

PTP1B L158F = target: T4, PTP1B L158F (Homo sapiens, UniProt P18031, L158F); test: pNPP enzyme kinetics, L158F variant; format: biochemical; conditions: PTP1B L158F vs wild type
T4 sequence (P18031 1-321 L158F): T1 sequence (P18031 1-321) with L158F

PTP1B [3] = target: T1, PTP1B; conditions: MD simulation, cited from earlier work
PTP1B M282K = target: T5, PTP1B M282K (Homo sapiens, UniProt P18031, M282K); test: pNPP enzyme kinetics, M282K variant; format: biochemical; conditions: PTP1B M282K vs wild type
T5 sequence (P18031 1-321 M282K): T1 sequence (P18031 1-321) with M282K
In short: (§2)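 Catalytic-domain constructs (PTP1B 1–351, TCPTP 1–317), with mutations made by Gibson assembly, expressed in E. coli BL21(DE3) and purified by Ni-affinity then anion exchange. Enzyme at 50 nM with 50 μg/mL BSA and test compound (0.5–500 μM) in 50 mM HEPES pH 7.3 with 10% DMSO, preincubated 1 h at 22 °C. Started with 20 mM pNPP; A405 read every 30 s for 8 min. IC50 from a Hill fit of initial rates.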

PTP1B Q290R = target: T6, PTP1B Q290R (Homo sapiens, UniProt P18031, Q290R); test: pNPP enzyme kinetics, Q290R variant; format: biochemical; conditions: PTP1B Q290R vs wild type
T6 sequence (P18031 1-321 Q290R): T1 sequence (P18031 1-321) with Q290R
In short: as §2

TCPTP [4] = target: T2, TCPTP; conditions: read-out: IC50 for TCPTP; previously reported; cited from earlier work
TCPTP K280M = target: T7, TCPTP K280M (Homo sapiens, UniProt P17706, K280M); test: pNPP enzyme kinetics, K280M variant; format: biochemical; conditions: TCPTP K280M vs wild type
T7 sequence (P17706 1-317 K280M): T2 sequence (P17706 1-317) with K280M
In short: as §2

TCPTP R288Q = target: T8, TCPTP R288Q (Homo sapiens, UniProt P17706, R288Q); test: pNPP enzyme kinetics, R288Q variant; format: biochemical; conditions: TCPTP R288Q vs wild type
T8 sequence (P17706 1-317 R288Q): T2 sequence (P17706 1-317) with R288Q
In short: as §2

PTP1B [5] = target: T1, PTP1B; test: pNPP enzyme kinetics, inhibition by amorphadiene; format: biochemical; conditions: this study
In short: as §1

## CC(C)=CCC=C(C)C1CC=C(C)CC1 (stereo not drawn) [AB, α-bisabolene]
PTP1B [1]
  selectivity: inhibits PTP1B more potently than TCPTP (fold): 5–8 ×

## C=C(C)[C@@H]1CC[C@@H](C)[C@@H]2CCC(C)=C[C@@H]21 [AD, amorphadiene]
TCPTP [2]
  IC50: 27 ± 11.2 µM
TCPTP L158F
  IC50 of L158F mutant compared with wild type: indistinguishable between wild-type and mutant enzymes
PTP1B L158F
  IC50 of L158F mutant compared with wild type: indistinguishable between wild-type and mutant enzymes
PTP1B [3]; PTP1B with disordered α7 helix
  occupancy of the β site (loc4), observed trajectories: 0%
PTP1B [3]; PTP1B with truncated α7 helix
  occupancy of the β site (loc4), observed trajectories: 88%
PTP1B M282K
  effect of mutation on potency (IC50): reduced potency
PTP1B Q290R
  effect of mutation on potency (IC50): reduced potency
TCPTP [4]
  IC50: 349 ± 77 µM
PTP1B [1]
  selectivity: inhibits PTP1B more potently than TCPTP (fold): 5–8 ×
PTP1B [1]; previously reported
  IC50 ratio (TCPTP/PTP1B), metric for selectivity: 6.6 ± 1.8
PTP1B [1]; read-out: IC50 for PTP1B, previously reported
  IC50: 53 ± 8 µM
TCPTP K280M
  effect of mutation on IC50: no effect on the IC50
TCPTP R288Q
  effect of mutation on IC50: no effect on the IC50
PTP1B [5]; read-out: IC50 for PTP1B, wild type, pNPP substrate
  IC50: 7.7 ± 2.4 µM
PTP1B [5]
  IC50 ratio (TCPTP/PTP1B), metric for selectivity: 3.5 ± 1.8
